A short description of data set [1]: Cytotoxicity against primary HUVEC measured after 48 hrs by MTT assay. It counts as toxicity, cell-based. The note with it: human. A general note: Tetrazolium dyes change colour on reduction, which living cells bring about.
Data set [2] in a line: Cytotoxicity against human THP1 cells measured after 48 hrs by MTT assay. It counts as toxicity, cell-based, THP-1. Put shortly: (§1)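 MTT assay with 48 h compound exposure. THP-1 macrophages made by 24 h PMA treatment. Each concentration tested in triplicate in one experiment. % cytotoxicity = (control−test)/(control−blank)×100, with control = cells + DMSO and blank = medium without cells. IC50 from % survival versus concentration plots.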

The nature of data set [3]: Cytotoxicity against human HeLa cells measured after 48 hrs by MTT assay. It counts as toxicity, cell-based.
Data set [4] in a line: Cytotoxicity against […]-differentiated human THP1 cells measured after 48 hrs by MTT assay. It counts as toxicity, cell-based, THP-1. Put shortly: as §1
Data set [5] is described as follows: Cytotoxicity against human PANC1 cells measured after 48 hrs by MTT assay. It counts as toxicity, cell-based, PANC-1.
Data set [6] in a line: Cytotoxicity against human A549 cells measured after 48 hrs by MTT assay. It counts as toxicity, cell-based.
Data set [7] can be described thus: Selectivity index, ratio of GI50 for human A549 cells to MIC for Mycobacterium tuberculosis H37Ra ATCC 25177 at dormant stage. It counts as toxicity, cell-based. The note with it: read-out: Selectivity Index. Put shortly: (§2)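 SI is the cell-line GI50 divided by the dormant-stage mycobacterial MIC. […] THP-1 macrophages were PMA-differentiated for 24 h.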
Data set [8] can be described thus: Selectivity index, ratio of GI50 for human PANC1 cells to MIC for Mycobacterium tuberculosis H37Ra ATCC 25177 at dormant stage. It counts as toxicity, cell-based, PANC-1. The note with it: read-out: Selectivity Index. Put shortly:
as §2

Data set [9] in a line: Selectivity index, ratio of GI50 for HUVEC to MIC for Mycobacterium tuberculosis H37Ra ATCC 25177 at dormant stage.
Data set [10] is described as follows: Selectivity index, ratio of GI50 for human HeLa cells to MIC for Mycobacterium tuberculosis H37Ra ATCC 25177 at dormant stage. It counts as toxicity, cell-based. The settings on record: read-out: Selectivity Index. In outline: as §2
Data set [11] is described as follows: Selectivity index, ratio of GI50 for […]-differentiated human THP1 cells to MIC for Mycobacterium tuberculosis H37Ra ATCC 25177 at dormant stage. It counts as toxicity, cell-based, THP-1. The settings on record: read-out: Selectivity Index. In outline:
as §2

Data set [12] in a line: Selectivity index, ratio of GI50 for human THP1 cells to MIC for Mycobacterium tuberculosis H37Ra ATCC 25177 at dormant stage. It counts as toxicity, cell-based, THP-1. The note with it: read-out: Selectivity Index. In outline:
as §2

Data set [13] deals with Mycobacterium tuberculosis. The experiment in a line: Growth inhibition of Mycobacterium tuberculosis H37Ra ATCC 25177 at active stage measured after 8 days by XTT dye based two fold dilution method. It counts as functional. The note with it: H37Ra ATCC 25177, 192 h. In outline:
(§3)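 MTB H37Ra was grown in Dubos medium, then exposed in Mycobacterium pheli minimal medium (pH 6.6) to compounds dissolved in DMSO. The assay ended on day 8 (active) or day 12 (dormant). Viable cells were measured by XTT reduction menadione assay at 470 nm, blank-corrected, relative to vehicle control. Triplicates were expressed as mean ± SD. MIC came from dose-response curves.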

Data set [14] relates to Mycobacterium tuberculosis. The experiment in a line: Growth inhibition of Mycobacterium bovis BCG ATCC 35743 at active stage measured after 8 days by nitrate reductase dye based two fold dilution method. The settings on record: BCG str. ATCC 35743, 192 h. It counts as functional. Put shortly:
(§4)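 M. bovis BCG was grown in Dubos medium and assayed in Mycobacterium pheli minimal medium (pH 6.6), with compounds from DMSO stocks. Incubation lasted 8 days for active and 12 days for dormant cultures. Viability was read by nitrate reductase at 540 nm against cell-free blanks, with vehicle set as 100% growth. Primary screen was at 30, 10 and 3 µg/ml, in triplicate, mean ± SD. MIC was taken from dose-response curves.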

Data set [15] deals with Mycobacterium tuberculosis. The data set can be described thus: Growth inhibition of Mycobacterium tuberculosis H37Ra ATCC 25177 at dormant stage measured after 12 days by XTT dye based two fold dilution method. The note with it: H37Ra ATCC 25177, 288 h. It counts as functional. In outline:
as §3

Data set [16] deals with Mycobacterium tuberculosis. The experiment in a line: Growth inhibition of Mycobacterium bovis BCG ATCC 35743 at dormant stage measured after 12 days by nitrate reductase dye based two fold dilution method. The settings on record: BCG str. ATCC 35743, 288 h. It counts as functional. Put shortly:
as §4

Data set [17] in a line: Selectivity index, ratio of GI50 for HUVEC to MIC for Mycobacterium bovis BCG ATCC 35743 at dormant stage. The settings on record: pooled result: one value given for 6 cell lines, strains, targets or settings. In outline: as §2

The structures appear in SMILES notation. In brackets after ≈: the same amount, converted by molar mass.

The term GI50 denotes the concentration at which growth is held to half of that of the control. A lower GI50 goes with greater sensitivity of the cells. A word on the IC50: it is the concentration at which inhibition is half-maximal. For orientation: IC90 means the concentration at which the effect reaches the 90% level.

In the case of `CC(=O)O[C@H]1C(=O)[C@@]2(C)[C@H]([C@H](OC(=O)c3ccccc3)[C@]3(O)C[C@H](OC(=O)[C@H](O)[C@@H](NC(=O)c4ccccc4)c4ccccc4)C(C)=C1C3(C)C)[C@]1(OC(C)=O)CO[C@@H]1C[C@@H]2O` [PACLITAXEL], the 50% growth inhibitory concentration (GI50) at 48 h was greater than 10 µg/mL in data set [1]; 5.7 µg/mL (≈ 6.68 µM) in [2]; 0.08 µg/mL (≈ 0.0937 µM) in data set [3]; greater than 100 µg/mL in data set [4]; 5.8 µg/mL (≈ 6.79 µM) in [5]; 0.04 µg/mL (≈ 0.0468 µM) in data set [6].

`CO[C@H]1/C=C/O[C@@]2(C)Oc3c(C)c(O)c4c(O)c(c(/C=N/N5CCN(C)CC5)c(O)c4c3C2=O)NC(=O)/C(C)=C\C=C\[C@H](C)[C@H](O)[C@@H](C)[C@@H](O)[C@@H](C)[C@H](OC(C)=O)[C@@H]1C` [RIFAMPIN]: the selectivity ratio in data set [7], in [8], in data set [10], in data set [11] and in data set [12] was 2500 throughout. Besides, the “Selectivity Index” value in [9] and in data set [17] was 2500 in each case. Also, the results for the IC50 in [13], in [15] and in [16] were 0.0021 µg/mL (≈ 0.00255 µM), 0.0019 µg/mL (≈ 0.00231 µM) and 0.0043 µg/mL (≈ 0.00523 µM), respectively. For the same compound, the concentration for an effect of 90% (IC90) in data set [13] is 0.028 µg/mL (≈ 0.034 µM); in data set [14], 0.0151 µg/mL (≈ 0.0183 µM); in data set [15], 0.02 µg/mL (≈ 0.0243 µM); in data set [16] it was 0.0173 µg/mL (≈ 0.021 µM).
